According to ChEMBL document CHEMBL1143879, “Identification of novel series of human CCR1 antagonists” (Bioorg Med Chem Lett, 2008):

Assays:
[1] = biological target: T1, C-C chemokine receptor type 1 (Homo sapiens, UniProt P32246); experiment: Displacement of [125I]MIP1-alpha from human CCR1 receptor expressed in THP1 cells; format: cell-based, THP-1
T1 sequence (P32246 whole entry): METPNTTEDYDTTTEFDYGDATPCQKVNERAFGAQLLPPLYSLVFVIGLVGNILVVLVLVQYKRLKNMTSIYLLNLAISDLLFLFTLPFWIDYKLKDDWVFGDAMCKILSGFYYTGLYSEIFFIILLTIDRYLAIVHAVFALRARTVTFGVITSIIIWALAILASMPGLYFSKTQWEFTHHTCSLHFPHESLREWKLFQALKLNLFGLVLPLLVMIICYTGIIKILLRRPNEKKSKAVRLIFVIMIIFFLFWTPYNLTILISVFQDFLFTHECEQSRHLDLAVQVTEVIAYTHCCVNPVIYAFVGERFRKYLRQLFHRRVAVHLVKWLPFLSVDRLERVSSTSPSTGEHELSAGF
Summary of the method: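 THP-1 cells expressing CCR1, washed in PBS, at 5 × 10⁶/ml with compound or vehicle and 50 pM human [¹²⁵I]MIP-1α. Binding buffer: 50 mM Hepes pH 7.4, 5 mM MgCl₂, 1 mM CaCl₂, 0.5% BSA. Incubated 90 min at room temperature, then filtered on PEI-coated glass fibre and washed with buffer plus 0.5 M NaCl. Bound counts by scintillation. IC50, mean of triplicates in one experiment.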

[2] = biological target: T1, C-C chemokine receptor type 1; experiment: Antagonist activity at human CCR1 receptor expressed in THP1 cells assessed as human MIP-1-alpha-stimulated intracellular calcium level by FLIPR assay; format: functional, cell-based, THP-1
Summary of the method: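 THP-1 cells in RPMI-1640 at 2 × 10⁶/ml, mixed 1:1 with calcium dye buffer, loaded 30 min at 37 °C with 2.5 mM probenecid. Cells spun down, resuspended in RPMI-1640 with 0.1% BSA and plated at 1.5 × 10⁵/well with or without compound. Stimulated with 5 nM human MIP-1α; intracellular Ca²⁺ change read by FLIPR. IC50, mean of at least two independent experiments.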

THP-1 = experiment: Inhibition of CCL3-induced chemotaxis in human THP1 cells after 2 hrs; format: functional, cell-based; settings: THP-1, 2 h
Summary of the method: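 Calcein-labelled THP-1 cells washed in RPMI-1640 and resuspended at 5 × 10⁶/ml. Preincubated 30 min at 37 °C with compound or DMSO, then placed above a 5 µm polycarbonate filter in a Boyden chamber. The lower wells held 0.5 nM human MIP-1α with or without compound. Chamber incubated 2 h at 37 °C.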

| SMILES | IC50 [1] | IC50 [2] | IC50 (THP-1) |
| --- | --- | --- | --- |
| O=S(=O)(NCCCN1CCC(O)(c2ccc(Cl)cc2)CC1)c1cccc2ccccc12 | 0.68 µM | 0.18 µM | – |
| O=S(=O)(c1ccccc1Cl)N1CCC(N2CCC(O)(c3ccc(Cl)c(Cl)c3)CC2)CC1 | 0.89 µM | 0.18 µM | – |
| O=S(=O)(c1c(Cl)cccc1Cl)N1CCC(N2CCC(O)(c3ccc(Cl)cc3)CC2)CC1 | 0.42 µM | 0.42 µM | – |
| Cc1ccccc1S(=O)(=O)NCCCN1CCC(O)(c2ccc(Cl)cc2)CC1 | 0.15 µM | 0.03 µM | – |
| Cc1cccc(Cl)c1S(=O)(=O)N1CCC[C@@H](N2CCC(O)(c3ccc(Cl)cc3)CC2)C1 | 0.39 µM | 0.27 µM | – |
| Cc1ccc(S(=O)(=O)NCCCN2CCC(O)(c3ccc(Cl)cc3)CC2)cc1 | 0.43 µM | 0.12 µM | – |
| O=S(=O)(c1ccccc1Cl)N1CCC(N2CCC(O)(c3cccc(Cl)c3)CC2)CC1 | 7 µM | 6.21 µM | – |
| Cc1cccc(Cl)c1S(=O)(=O)N1CCC(C)(N2CCC(O)(c3ccc(Cl)cc3)CC2)CC1 | 3.57 µM | 2.26 µM | – |
| Cc1cccc(Cl)c1S(=O)(=O)NCCCN1CCC(O)(c2ccc(Cl)cc2)CC1 | 0.09 µM | 0.04 µM | – |
| CC1(N2CCC(O)(c3ccc(Cl)cc3)CC2)CCN(S(=O)(=O)c2cccs2)CC1 | > 10 µM | 7.33 µM | – |
| O=S(=O)(NCCCN1CCC(O)(c2ccc(Cl)cc2)CC1)c1ccc(-c2ccccc2)cc1 | > 30 µM | > 30 µM | – |
| O=S(=O)(c1ccccc1Br)N1CCC[C@H](N2CCC(O)(c3ccc(Cl)cc3)CC2)C1 | 0.46 µM | 1.3 µM | – |
| O=S(=O)(c1ccccc1Cl)N1CCC(N2CCCC(O)(c3ccc(Cl)cc3)CC2)CC1 (configuration not stated) | 0.4 µM | 0.13 µM | – |
| CC1CC(N2CCC(O)(c3ccc(Cl)cc3)CC2)CCN1S(=O)(=O)c1ccccc1Cl (configuration not stated) | 0.32 µM | 0.28 µM | – |
| COc1ccc(C2(O)CCN(C3CCN(S(=O)(=O)c4ccccc4Cl)CC3)CC2)cc1 | > 10 µM | > 10 µM | – |
| O=S(=O)(NCCCN1CCC(O)(c2ccc(Cl)cc2)CC1)c1ccccc1Br | 0.14 µM | 0.17 µM | – |
| Cc1ccccc1S(=O)(=O)N1CCC(N2CCC(O)(c3ccc(Cl)cc3)CC2)CC1 | 0.5 µM | 0.18 µM | – |
| O=S(=O)(NCCCN1CCC(O)(c2ccc(Cl)cc2)CC1)c1ccc(C(F)(F)F)cc1 | 9.4 µM | 2.2 µM | – |
| O=S(=O)(NCCCN1CCC(O)(c2ccc(Cl)cc2)CC1)c1ccc(OC(F)(F)F)cc1 | 9 µM | 3.65 µM | – |
| O=S(=O)(c1cccs1)N1CCC(N2CCC(O)(c3ccc(Cl)cc3)CC2)CC1 | 0.97 µM | 1.02 µM | – |
| O=S(=O)(c1ccccc1Cl)N1CCC(N2CCC(O)(c3cc(F)c(F)c(F)c3)CC2)CC1 | 1.33 µM | 2.55 µM | – |
| Cc1cccc(Cl)c1S(=O)(=O)N1CCC[C@H](N2CCC(O)(c3ccc(Cl)cc3)CC2)C1 | 0.43 µM | 0.48 µM | – |

| SMILES | IC50 [1] | IC50 [2] | IC50 (THP-1) |
| --- | --- | --- | --- |
| COc1ccc(S(=O)(=O)NCCCN2CCC(O)(c3ccc(Cl)cc3)CC2)cc1 | 3.88 µM | 0.83 µM | – |
| O=S(=O)(c1ccccc1Cl)N1CCC(N2CCC(O)(c3ccc(Oc4ccccc4)cc3)CC2)CC1 | > 10 µM | > 10 µM | – |
| O=S(=O)(NCCCN1CCC(O)(c2ccc(Cl)cc2)CC1)c1ccc(Cl)c(Cl)c1 | 1.85 µM | 2.46 µM | – |
| O=S(=O)(NCCCN1CCC(O)(c2ccc(Cl)cc2)CC1)c1cccc(Cl)c1Cl | 0.51 µM | 0.35 µM | – |
| O=S(=O)(c1ccccc1Cl)N1CCC(N2CCC(O)(c3ccc(Cl)cc3)CC2)CC1 | 0.2 µM | 0.13 µM | 0.183 µM |
| CC1CC(N2CCC(O)(c3ccc(Cl)cc3)CC2)CCN1S(=O)(=O)c1ccccc1Br (configuration not stated) | 0.22 µM | 0.12 µM | – |
| O=S(=O)(c1ccc(Cl)c(Cl)c1Cl)N1CCC(N2CCC(O)(c3ccc(Cl)cc3)CC2)CC1 | 3.6 µM | 0.67 µM | – |
| O=S(=O)(NCCCN1CCC(O)(c2ccc(Cl)cc2)CC1)c1ccccc1F | 0.58 µM | 0.08 µM | – |
| O=S(=O)(NCCCN1CCC(O)(c2ccc(Cl)cc2)CC1)c1ccccc1-c1ccccc1 | 0.6 µM | 0.084 µM | 0.151 µM |
| N#CC1(c2ccc(Cl)cc2)CCN(CCCNS(=O)(=O)c2ccccc2Cl)CC1 | 0.6 µM | – | – |
| O=S(=O)(c1ccccc1Cl)N1CCC(N2CCC(O)(c3ccc(F)c(Cl)c3)CC2)CC1 | 0.51 µM | 0.59 µM | – |
| O=S(=O)(c1ccccc1Cl)N1CCC[C@@H](N2CCC(O)(c3ccc(Cl)cc3)CC2)C1 | 1.98 µM | 1.29 µM | – |
| O=S(=O)(NCCCN1CCC(O)(c2ccc(Cl)cc2)CC1)c1ccsc1 | 0.57 µM | 0.385 µM | – |
| O=S(=O)(c1ccccc1Cl)N1CCC(N2CCC(O)(c3ccc(Br)cc3)CC2)CC1 | 0.44 µM | 0.18 µM | – |
| Cc1cccc(Cl)c1S(=O)(=O)N1CCC(N2CCC(O)(c3ccc(Cl)cc3)C2)CC1 (configuration not stated) | > 30 µM | > 10 µM | – |
| O=S(=O)(NCCCN1CCC(O)(c2ccc(Cl)cc2)CC1)c1ccccc1Cl | 0.11 µM | 0.04 µM | – |
| O=S(=O)(NCCCN1CCC(O)(c2ccc(Cl)cc2)CC1)c1cccc(Cl)c1 | 0.38 µM | 0.1 µM | – |
| O=S(=O)(c1c(F)cc(F)cc1Br)N1CCC(N2CCC(O)(c3ccc(Cl)cc3)CC2)CC1 | 1.12 µM | 0.33 µM | – |
| O=S(=O)(NCCCN1CCC(O)(c2ccc(Cl)cc2)CC1)c1ccccc1C(F)(F)F | 0.25 µM | 0.05 µM | – |
| O=S(=O)(NCCCN1CCC(O)(c2ccc(Cl)cc2)CC1)c1cc(Cl)ccc1Cl | 0.54 µM | 0.28 µM | – |
| CSc1ccc(C2(O)CCN(C3CCN(S(=O)(=O)c4ccccc4Cl)CC3)CC2)cc1 | > 10 µM | 7.98 µM | – |
| O=S(=O)(NCCCN1CCC(O)(c2ccc(Cl)cc2)CC1)c1ccccc1-c1ccsc1 | 0.35 µM | 0.11 µM | – |

| SMILES | IC50 [1] | IC50 [2] | IC50 (THP-1) |
| --- | --- | --- | --- |
| O=S(=O)(NCCCN1CCC(O)(c2ccc(Cl)cc2)CC1)c1ccc2ccccc2c1 | 1.15 µM | 0.52 µM | – |
| CC1(N2CCC(O)(c3ccc(Cl)cc3)CC2)CCN(S(=O)(=O)c2ccccc2Cl)CC1 | 5.15 µM | 2.26 µM | – |
| O=S(=O)(NCCCN1CCC(O)(c2ccc(Cl)cc2)CC1)c1ccc(Cl)cc1Cl | 0.41 µM | 0.36 µM | – |
| N#CC1(c2ccc(Cl)cc2)CCN(C2CCN(S(=O)(=O)c3ccccc3Cl)CC2)CC1 | 1 µM | – | – |
| O=S(=O)(NCCCN1CCC(O)(c2ccc(Cl)cc2)CC1)c1ccc(Cl)cc1 | 0.8 µM | 0.37 µM | – |
| O=S(=O)(NCCCN1CCC(O)(c2ccc(Cl)cc2)CC1)c1cccs1 | 0.16 µM | 0.07 µM | – |
| O=S(=O)(NCCCN1CCC(O)(c2ccc(Cl)cc2)CC1)c1ccccc1 | 0.3 µM | 0.09 µM | – |
| CC1(N2CCC(O)(c3ccc(Cl)cc3)CC2)CCN(S(=O)(=O)c2c(Cl)cccc2Cl)CC1 | 4.2 µM | 4.65 µM | – |
| O=S(=O)(NCCCN1CCC(O)(c2ccc(Cl)cc2)CC1)c1c(Cl)cccc1Cl | 0.08 µM | 0.03 µM | – |
| O=S(=O)(c1ccccc1Cl)N1CCC(N2CCC(O)(c3ccc(Cl)cc3)C2)CC1 (configuration not stated) | > 30 µM | > 10 µM | – |
| O=S(=O)(NCCCN1CCC(O)(c2ccc(Cl)cc2)CC1)c1ccc(F)cc1Cl | 0.36 µM | 0.1 µM | – |
| O=S(=O)(NCCCN1CCC(O)(c2ccc(Cl)cc2)CC1)c1cc(Cl)cc(Cl)c1 | 0.78 µM | 1.34 µM | – |
| O=S(=O)(c1ccccc1Cl)N1CCC[C@H](N2CCC(O)(c3ccc(Cl)cc3)CC2)C1 | 1.9 µM | 2.04 µM | – |
| O=S(=O)(NCCCN1CCC(O)(c2ccc(Cl)cc2)CC1)c1ccccc1OC(F)(F)F | 0.35 µM | 0.19 µM | – |
| O=S(=O)(NCCCN1CCC(O)(c2ccc(Cl)cc2)CC1)c1ccc(F)cc1 | 0.91 µM | 0.21 µM | – |
| O=S(=O)(c1ccccc1Cl)N1CCC(N2CCC(O)(c3ccc(-c4ccccc4)cc3)CC2)CC1 | > 10 µM | > 10 µM | – |
| O=S(=O)(c1ccccc1Br)N1CCC[C@@H](N2CCC(O)(c3ccc(Cl)cc3)CC2)C1 | 1.4 µM | 1.4 µM | – |
| O=S(=O)(c1ccccc1Cl)N1CCC(N2CCC(O)(c3ccc(Cl)c(F)c3)CC2)CC1 | 0.43 µM | 0.61 µM | – |
| Cc1cccc(Cl)c1S(=O)(=O)N1CCC(N2CCC(O)(c3ccc(Cl)cc3)CC2)CC1 | 0.37 µM | 0.43 µM | – |
| CC(C)(C)c1ccc(C2(O)CCN(C3CCN(S(=O)(=O)c4ccccc4Cl)CC3)CC2)cc1 | > 10 µM | > 10 µM | – |
| O=C(NCCCN1CCC(O)(c2ccc(Cl)cc2)CC1)c1ccc2ccccc2c1 | 5.83 µM | 1.65 µM | – |
| O=S(=O)(c1ccccc1Cl)N1CCC(N2CCC(O)(c3ccc(F)cc3)CC2)CC1 | 1.17 µM | 1.25 µM | – |
